SMILES strings stand for the structures. Values after ≈ are worked out from the molar mass of the structure shown.

For assay [1], the system named is Mycobacterium tuberculosis. As to the kind of experiment: Minimum Inhibitory Concentration against drug-resistant strain of Mycobacterium tuberculosis Erdman. Type of assay: functional. The method, boiled down:
(§1)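 MICs by microplate alamar blue assay against M. tuberculosis strains resistant to isoniazid (ATCC 35822), rifampin (ATCC 35838), ethambutol, kanamycin or ciprofloxacin, drug-sensitive strain Erdman, and M. avium (ATCC 25291). MIC = minimum concentration giving 90% growth inhibition.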

The test system of another assay is Mycobacterium avium. As to the kind of experiment: Minimum Inhibitory Concentration against drug-resistant strain of Mycobacterium tuberculosis avium. Type of assay: functional. Put shortly:
as §1

The MIC is the smallest concentration in the dilution series that meets the test's criterion for growth inhibition. A higher MIC goes with weaker potency. For `Clc1nc(-c2ccco2)c2ncn(Cc3ccccc3)c2n1`, the MIC in assay [1] came out at 12.5 µg/mL (≈ 40.2 µM); against Mycobacterium avium, 25 µg/mL (≈ 80.5 µM).

Source of the values: ChEMBL document CHEMBL1135898, “Synthesis and antimycobacterial activity of 6-arylpurines: the requirements for the N-9 substituent in active antimycobacterial purines” (J Med Chem, 2002).
